Reference: ChEMBL document CHEMBL1127560, “Tyrosine kinase inhibitors. 3. Structure-activity relationships for inhibition of protein tyrosine kinases by nuclear-substituted derivatives of 2,2'-dithiobis(1-methyl-N-phenyl-1H-indole-3-carboxamide)” (J Med Chem, 1994)

What was measured:
[1] = target: Epidermal growth factor receptor (Homo sapiens, UniProt P00533); assay: Inhibition of tyrosine phosphorylation activity of the epidermal growth factor receptor (EGFR) tyrosine kinase from human A-431 carcinoma cell-shed membrane vesicles
[2] = test system: Swiss 3T3 (Mus musculus); assay: Inhibition of Swiss 3T3 Mouse fibroblast proliferation
[3] = target: Platelet-derived growth factor receptor (Mus musculus, UniProt P05622+P26618); assay: Inhibition of PDGF receptor autophosphorylation in mouse fibroblasts; type: protein-complex assay
Outline: (§1)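 Confluent Swiss 3T3 fibroblasts were pretreated 2 h with graded compound concentrations, then stimulated 5 min with EGF or PDGF. Monolayers were lysed in boiling Laemmli buffer and resolved on 4–20% SDS gels. Blots were probed with antiphosphotyrosine antibody (1 μg/mL) and [¹²⁵I]protein A, and receptor autophosphorylation was quantified by densitometry. IC50 is 50% inhibition of autophosphorylation.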

[4] = test system: KG-1; assay: Inhibition of kg1A acute myelogenous leukemia cell proliferation; type: functional, cell-based; conditions: Homo sapiens
Outline: (§2)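 Cells kept in dMEM/F12 (50:50) with 10% fetal bovine serum. 2 × 10⁴ cells were seeded into wells holding compound dilutions in DMSO and exposed for 72 h at 37 °C under 5% CO₂. Growth was read by electronic cell count. IC50 is the concentration giving 50% growth inhibition, as the mean of two separate duplicate determinations.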

[5] = test system: K562; assay: Inhibition of K562 chronic myelogenous leukemia cell proliferation; type: functional, cell-based; conditions: Homo sapiens; outline: as §2
[6] = target: Epidermal growth factor receptor (Mus musculus, UniProt Q01279); assay: Inhibition of epidermal growth factor receptor (EGFR-mediated tyrosine autophosphorylation in mouse fibroblasts.; outline: as §1
[7] = test system: A-431; assay: Inhibition of A431 human epidermoid carcinoma cell proliferation; type: functional, cell-based; outline: as §2

Epidermal growth factor receptor (Mus musculus, UniProt Q01279), sequence (Q01279 whole entry): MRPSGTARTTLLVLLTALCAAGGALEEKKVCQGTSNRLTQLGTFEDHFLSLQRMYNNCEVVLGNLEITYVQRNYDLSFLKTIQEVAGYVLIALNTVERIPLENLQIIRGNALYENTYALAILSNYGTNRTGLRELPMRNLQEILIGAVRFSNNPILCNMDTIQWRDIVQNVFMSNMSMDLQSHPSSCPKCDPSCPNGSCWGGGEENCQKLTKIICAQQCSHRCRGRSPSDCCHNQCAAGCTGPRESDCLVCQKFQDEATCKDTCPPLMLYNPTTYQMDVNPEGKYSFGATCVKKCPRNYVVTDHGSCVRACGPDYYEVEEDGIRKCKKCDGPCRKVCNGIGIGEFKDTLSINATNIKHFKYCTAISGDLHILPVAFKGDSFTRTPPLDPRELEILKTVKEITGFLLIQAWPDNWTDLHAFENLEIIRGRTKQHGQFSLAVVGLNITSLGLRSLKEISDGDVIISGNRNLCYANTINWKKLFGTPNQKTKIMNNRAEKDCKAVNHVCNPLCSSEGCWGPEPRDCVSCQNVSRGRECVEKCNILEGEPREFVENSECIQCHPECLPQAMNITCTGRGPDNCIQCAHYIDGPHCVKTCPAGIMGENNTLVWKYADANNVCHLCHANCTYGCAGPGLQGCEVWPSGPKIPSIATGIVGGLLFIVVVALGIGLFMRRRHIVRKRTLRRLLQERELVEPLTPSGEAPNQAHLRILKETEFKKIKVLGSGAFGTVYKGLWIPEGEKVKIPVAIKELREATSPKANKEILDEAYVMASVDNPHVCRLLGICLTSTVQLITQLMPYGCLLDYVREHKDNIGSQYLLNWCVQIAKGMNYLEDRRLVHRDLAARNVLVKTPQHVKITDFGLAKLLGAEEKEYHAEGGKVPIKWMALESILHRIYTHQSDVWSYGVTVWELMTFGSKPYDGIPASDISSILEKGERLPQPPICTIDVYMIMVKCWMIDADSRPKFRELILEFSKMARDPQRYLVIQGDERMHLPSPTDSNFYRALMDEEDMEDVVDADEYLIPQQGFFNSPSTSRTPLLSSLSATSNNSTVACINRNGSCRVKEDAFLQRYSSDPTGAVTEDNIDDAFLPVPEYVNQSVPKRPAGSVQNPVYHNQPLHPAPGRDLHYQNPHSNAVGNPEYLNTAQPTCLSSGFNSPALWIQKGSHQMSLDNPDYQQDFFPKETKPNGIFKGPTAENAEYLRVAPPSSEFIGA
Epidermal growth factor receptor (Homo sapiens, UniProt P00533), sequence (P00533 whole entry): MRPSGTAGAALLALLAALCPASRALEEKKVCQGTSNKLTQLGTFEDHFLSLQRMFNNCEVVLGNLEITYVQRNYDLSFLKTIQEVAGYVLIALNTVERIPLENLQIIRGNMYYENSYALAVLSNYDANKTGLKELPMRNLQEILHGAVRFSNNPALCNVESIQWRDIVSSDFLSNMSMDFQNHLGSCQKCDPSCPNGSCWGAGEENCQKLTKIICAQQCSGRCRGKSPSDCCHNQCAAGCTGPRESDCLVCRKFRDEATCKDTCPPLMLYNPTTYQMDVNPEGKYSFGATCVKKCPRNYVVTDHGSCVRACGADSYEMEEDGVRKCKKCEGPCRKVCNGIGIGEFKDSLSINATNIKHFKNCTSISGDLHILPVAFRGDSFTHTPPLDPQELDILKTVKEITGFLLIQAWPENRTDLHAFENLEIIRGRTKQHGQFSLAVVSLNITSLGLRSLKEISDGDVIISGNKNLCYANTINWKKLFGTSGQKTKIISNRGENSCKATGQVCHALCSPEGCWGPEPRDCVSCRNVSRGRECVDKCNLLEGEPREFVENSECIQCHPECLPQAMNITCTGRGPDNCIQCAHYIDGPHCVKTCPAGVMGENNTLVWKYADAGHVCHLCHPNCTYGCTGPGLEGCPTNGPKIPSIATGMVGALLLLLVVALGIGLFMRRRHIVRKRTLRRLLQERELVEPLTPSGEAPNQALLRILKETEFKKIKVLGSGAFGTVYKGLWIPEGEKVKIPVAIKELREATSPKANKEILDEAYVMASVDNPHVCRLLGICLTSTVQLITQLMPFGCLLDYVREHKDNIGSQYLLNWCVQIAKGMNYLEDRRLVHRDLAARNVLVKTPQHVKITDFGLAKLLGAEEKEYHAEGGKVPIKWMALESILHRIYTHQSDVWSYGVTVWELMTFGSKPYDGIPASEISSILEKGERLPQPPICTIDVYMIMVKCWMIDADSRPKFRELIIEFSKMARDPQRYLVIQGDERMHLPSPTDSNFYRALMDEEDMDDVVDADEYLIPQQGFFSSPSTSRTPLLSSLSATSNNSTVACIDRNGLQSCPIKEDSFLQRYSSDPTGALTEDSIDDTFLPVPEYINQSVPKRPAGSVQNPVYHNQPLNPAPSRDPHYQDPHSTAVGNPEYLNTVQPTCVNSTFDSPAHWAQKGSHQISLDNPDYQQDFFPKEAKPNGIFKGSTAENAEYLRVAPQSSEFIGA

SMILES | IC50 [1] | IC50 [2] | also measured
Cn1c(SSc2c(C(=O)Nc3ccccc3)c3cc([N+](=O)[O-])ccc3n2C)c(C(=O)Nc2ccccc2)c2cc([N+](=O)[O-])ccc21 | 5 µM |  | 
Cn1c(SSc2c(C(=O)Nc3ccccc3)c3ccc(Cl)cc3n2C)c(C(=O)Nc2ccccc2)c2ccc(Cl)cc21 | > 100 µM |  | 
Cc1ccc2c(C(=O)Nc3ccccc3)c(SSc3c(C(=O)Nc4ccccc4)c4ccc(C)cc4n3C)n(C)c2c1 | > 100 µM | 96 µM | 
CN1C(=S)C(C(=O)Nc2ccccc2)c2cc(Cl)ccc21 (centres undefined) | > 100 µM |  | 
Cn1c(SSc2c(C(=O)Nc3ccccc3)c3cccc(O)c3n2C)c(C(=O)Nc2ccccc2)c2cccc(O)c21 | 100 µM |  | 
CC(=O)Oc1cccc2c(C(=O)Nc3ccccc3)c(SSc3c(C(=O)Nc4ccccc4)c4cccc(OC(C)=O)c4n3C)n(C)c12 | 9.9 µM |  | 
Cn1c(SSc2c(C(=O)Nc3ccccc3)c3cc(O)ccc3n2C)c(C(=O)Nc2ccccc2)c2cc(O)ccc21 | 40.5 µM |  | 
COc1cccc2c1c(C(=O)Nc1ccccc1)c(SSc1c(C(=O)Nc3ccccc3)c3c(OC)cccc3n1C)n2C | > 100 µM | 1.9 µM | 
COc1ccc2c(c1)c(C(=O)Nc1ccccc1)c(SSc1c(C(=O)Nc3ccccc3)c3cc(OC)ccc3n1C)n2C | > 100 µM | 20 µM | 
Cn1c(SSc2c(C(=O)Nc3ccccc3)c3c(Cl)cccc3n2C)c(C(=O)Nc2ccccc2)c2c(Cl)cccc21 | 100 µM |  | 
Cn1c(SSc2c(C(=O)Nc3ccccc3)c3cc(C(F)(F)F)ccc3n2C)c(C(=O)Nc2ccccc2)c2cc(C(F)(F)F)ccc21 | > 100 µM |  | 
COc1ccc2c(C(=O)Nc3ccccc3)c(SSc3c(C(=O)Nc4ccccc4)c4ccc(OC)cc4n3C)n(C)c2c1 |  | 17 µM | IC50 [3]: > 100 µM
Cc1cccc2c1c(C(=O)Nc1ccccc1)c(SSc1c(C(=O)Nc3ccccc3)c3c(C)cccc3n1C)n2C | > 100 µM | 4 µM | 
CN1C(=S)C(C)(C(=O)Nc2ccccc2)c2ccccc21 (centres undefined) | > 100 µM |  | 
Cn1c(SSc2c(C(=O)Nc3ccccc3)c3cc(F)ccc3n2C)c(C(=O)Nc2ccccc2)c2cc(F)ccc21 | > 100 µM |  | 
CN1C(=S)C(C(=O)Nc2ccccc2)c2cccnc21 (centres undefined) | > 100 µM |  | 
Cn1c(SSc2ccccc2)c(C(=O)Nc2ccccc2)c2ccccc21 | > 100 µM |  | 
Cc1cccc2c(C(=O)Nc3ccccc3)c(SSc3c(C(=O)Nc4ccccc4)c4cccc(C)c4n3C)n(C)c12 | > 100 µM |  | 
CC(=O)Oc1ccc2c(C(=O)Nc3ccccc3)c(SSc3c(C(=O)Nc4ccccc4)c4ccc(OC(C)=O)cc4n3C)n(C)c2c1 | > 100 µM |  | 
Cn1c(SSc2c(C(=O)Nc3ccccc3)c3cccc(Cl)c3n2C)c(C(=O)Nc2ccccc2)c2cccc(Cl)c21 | > 100 µM |  | 
Cc1ccc2c(c1)c(C(=O)Nc1ccccc1)c(SSc1c(C(=O)Nc3ccccc3)c3cc(C)ccc3n1C)n2C | > 100 µM | 22 µM | 
Cn1c(SSc2c(C(=O)Nc3ccccc3)c3ccccc3n2C)c(C(=O)Nc2ccccc2)c2ccccc21 | 10 µM | 12 µM | IC50 [3]: > 100 µM; IC50 [4]: 12 µM; IC50 [5]: 18 µM; IC50 [6]: > 100 µM; IC50 [7]: 14 µM
CC(=O)Oc1cccc2c1c(C(=O)Nc1ccccc1)c(SSc1c(C(=O)Nc3ccccc3)c3c(OC(C)=O)cccc3n1C)n2C | 20 µM |  | 
CSc1c(C(=O)Nc2ccccc2)c2ccccc2n1C | > 100 µM |  | 
Cn1c(SSc2c(C(=O)Nc3ccccc3)c3cccnc3n2C)c(C(=O)Nc2ccccc2)c2cccnc21 |  | 10 µM | IC50 [3]: > 25 µM; IC50 [6]: > 25 µM
COc1cccc2c(C(=O)Nc3ccccc3)c(SSc3c(C(=O)Nc4ccccc4)c4cccc(OC)c4n3C)n(C)c12 |  | 24 µM | IC50 [3]: > 100 µM; IC50 [6]: > 100 µM
CN1C(=S)C(C(=O)Nc2ccccc2)c2ccccc21 (centres undefined) |  | 64 µM | IC50 [3]: 17 µM; IC50 [4]: 38 µM; IC50 [5]: 32 µM; IC50 [6]: > 100 µM; IC50 [7]: 15 µM
Cn1c(SSCc2ccccc2)c(C(=O)Nc2ccccc2)c2ccccc21 | > 100 µM |  | 
